# Source: ChEMBL document CHEMBL1142666, “Novel [2',5'-bis-O-(tert-butyldimethylsilyl)-beta-D-ribofuranosyl]- 3'-spiro-5''-(4''-amino-1'',2''-oxathiole-2'',2" -dioxide) derivatives with anti-HIV-1 and anti-human-cytomegalovirus activity” (J Med Chem, 2005)
# System: MT4
# Assay: Cytostatic concentration required to inhibit MT-4 cell proliferation
# Type: functional
# Conditions: Homo sapiens
# How it was run: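 Mock-infected MT-4 cells (3 × 10^5/mL) incubated with compound dilutions for 5 days. Viable cells counted by trypan blue exclusion. CC50 = concentration reducing viable MT-4 cell number by 50%.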
row,SMILES,CC50 [µM]
1,Cc1cn([C@@H]2O[C@H](CO[Si](C)(C)C(C)(C)C)[C@@]3(OS(=O)(=O)C=C3NC(=O)C(N)=O)[C@H]2O[Si](C)(C)C(C)(C)C)c(=O)n(C)c1=O,9.59
2,Cc1cn([C@@H]2O[C@H](CO[Si](C)(C)C(C)(C)C)[C@@]3(OS(=O)(=O)C=C3NCCC(=O)O)[C@H]2O[Si](C)(C)C(C)(C)C)c(=O)n(C)c1=O,11.5

# System: CCRF-CEM
# Assay: Effective concentration required to inhibit HIV-2 ROD in CEM cell culture
# Type: functional, cell-based
# Conditions: Homo sapiens
# How it was run: (§1)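 CEM cells (4 × 10^5/mL) infected at ~100 CCID50/mL and mixed with compound dilutions. Giant cell formation scored microscopically at day 4. EC50 = concentration inhibiting virus-induced cytopathicity by 50%.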
row,SMILES,EC50 [µM]
1,Cc1cn([C@@H]2O[C@H](CO[Si](C)(C)C(C)(C)C)[C@@]3(OS(=O)(=O)C=C3NC(=O)C(N)=O)[C@H]2O[Si](C)(C)C(C)(C)C)c(=O)n(C)c1=O,> 10
2,Cc1cn([C@@H]2O[C@H](CO[Si](C)(C)C(C)(C)C)[C@@]3(OS(=O)(=O)C=C3NCCC(=O)O)[C@H]2O[Si](C)(C)C(C)(C)C)c(=O)n(C)c1=O,> 10

# System: HEL
# Assay: Minimal cytotoxic concentration required to cause microscopically visible alteration of cell morphology in HEL Cells
# Type: functional
# Conditions: Homo sapiens
# How it was run: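 Uninfected HEL cells exposed to compound. Minimum cytotoxic concentration is the lowest level giving a microscopically detectable change in cell morphology.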
row,SMILES,MCC [µM]
1,Cc1cn([C@@H]2O[C@H](CO[Si](C)(C)C(C)(C)C)[C@@]3(OS(=O)(=O)C=C3NC(=O)C(N)=O)[C@H]2O[Si](C)(C)C(C)(C)C)c(=O)n(C)c1=O,≥ 16
2,Cc1cn([C@@H]2O[C@H](CO[Si](C)(C)C(C)(C)C)[C@@]3(OS(=O)(=O)C=C3NCCC(=O)O)[C@H]2O[Si](C)(C)C(C)(C)C)c(=O)n(C)c1=O,80

# System: CCRF-CEM
# Assay: Effective concentration required to inhibit HIV-1 IIIB in CEM cell culture
# Type: functional, cell-based
# Conditions: Homo sapiens
# How it was run: as §1
row,SMILES,EC50 [µM]
1,Cc1cn([C@@H]2O[C@H](CO[Si](C)(C)C(C)(C)C)[C@@]3(OS(=O)(=O)C=C3NC(=O)C(N)=O)[C@H]2O[Si](C)(C)C(C)(C)C)c(=O)n(C)c1=O,0.028
2,Cc1cn([C@@H]2O[C@H](CO[Si](C)(C)C(C)(C)C)[C@@]3(OS(=O)(=O)C=C3NCCC(=O)O)[C@H]2O[Si](C)(C)C(C)(C)C)c(=O)n(C)c1=O,> 10

# System: HEL
# Assay: Cytostatic concentration required to inhibit HEL cell proliferation
# Type: functional
# Conditions: Homo sapiens
# How it was run: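 HEL fibroblasts seeded at 5 × 10^3 cells/well and grown 24 h, then given compound in duplicate. After 3 days at 37 °C in 5% CO2, cell number read on a Coulter counter. CC50 = concentration reducing cell growth by 50%.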
row,SMILES,CC50 [µM]
1,Cc1cn([C@@H]2O[C@H](CO[Si](C)(C)C(C)(C)C)[C@@]3(OS(=O)(=O)C=C3NC(=O)C(N)=O)[C@H]2O[Si](C)(C)C(C)(C)C)c(=O)n(C)c1=O,14.5
2,Cc1cn([C@@H]2O[C@H](CO[Si](C)(C)C(C)(C)C)[C@@]3(OS(=O)(=O)C=C3NCCC(=O)O)[C@H]2O[Si](C)(C)C(C)(C)C)c(=O)n(C)c1=O,34

# System: CCRF-CEM
# Assay: Cytostatic concentration required to inhibit CEM cell proliferation
# Type: functional
# Conditions: Homo sapiens
# How it was run: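 CEM cells, mock-infected, grown with serial compound dilutions for 4 days. CC50 taken as the concentration that inhibits CEM cell proliferation by 50%.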
row,SMILES,CC50 [µM]
1,Cc1cn([C@@H]2O[C@H](CO[Si](C)(C)C(C)(C)C)[C@@]3(OS(=O)(=O)C=C3NC(=O)C(N)=O)[C@H]2O[Si](C)(C)C(C)(C)C)c(=O)n(C)c1=O,9.96
2,Cc1cn([C@@H]2O[C@H](CO[Si](C)(C)C(C)(C)C)[C@@]3(OS(=O)(=O)C=C3NCCC(=O)O)[C@H]2O[Si](C)(C)C(C)(C)C)c(=O)n(C)c1=O,19.4

# System: MT4
# Assay: Effective concentration required to inhibit HIV-1 IIIB in MT-4 cell culture
# Type: functional, cell-based
# Conditions: Homo sapiens
# How it was run: (§2)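 MT-4 cells (3 × 10^5/mL) infected at ~100 CCID50/mL and mixed with compound dilutions. Cytopathicity read by trypan blue exclusion at day 5. EC50 = concentration giving 50% protection against virus-induced loss of viability.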
row,SMILES,EC50 [µM]
1,Cc1cn([C@@H]2O[C@H](CO[Si](C)(C)C(C)(C)C)[C@@]3(OS(=O)(=O)C=C3NC(=O)C(N)=O)[C@H]2O[Si](C)(C)C(C)(C)C)c(=O)n(C)c1=O,0.057
2,Cc1cn([C@@H]2O[C@H](CO[Si](C)(C)C(C)(C)C)[C@@]3(OS(=O)(=O)C=C3NCCC(=O)O)[C@H]2O[Si](C)(C)C(C)(C)C)c(=O)n(C)c1=O,> 50

# System: MT4
# Assay: Effective concentration required to inhibit HIV-2 ROD in MT-4 cell culture
# Type: functional, cell-based
# Conditions: Homo sapiens
# How it was run: as §2
row,SMILES,EC50 [µM]
1,Cc1cn([C@@H]2O[C@H](CO[Si](C)(C)C(C)(C)C)[C@@]3(OS(=O)(=O)C=C3NC(=O)C(N)=O)[C@H]2O[Si](C)(C)C(C)(C)C)c(=O)n(C)c1=O,> 2
2,Cc1cn([C@@H]2O[C@H](CO[Si](C)(C)C(C)(C)C)[C@@]3(OS(=O)(=O)C=C3NCCC(=O)O)[C@H]2O[Si](C)(C)C(C)(C)C)c(=O)n(C)c1=O,> 50

# System: HEL
# Assay: Effective concentration required to inhibit HCMV Davis in HEL Cells
# Type: functional, cell-based
# Conditions: Homo sapiens
# How it was run: (§3)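 Confluent HEL cells infected with HCMV at 100 PFU/well. After 1-2 h, residual virus removed and MEM with 2% inactivated FCS added, with compound in duplicate at 5-fold dilution steps. After 7 days at 37 °C in 5% CO2, cells fixed with ethanol and Giemsa-stained; plaques or CPE scored microscopically. IC50 interpolated graphically; mean of two independent experiments.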
row,SMILES,EC50 [µM]
1,Cc1cn([C@@H]2O[C@H](CO[Si](C)(C)C(C)(C)C)[C@@]3(OS(=O)(=O)C=C3NC(=O)C(N)=O)[C@H]2O[Si](C)(C)C(C)(C)C)c(=O)n(C)c1=O,6.5
2,Cc1cn([C@@H]2O[C@H](CO[Si](C)(C)C(C)(C)C)[C@@]3(OS(=O)(=O)C=C3NCCC(=O)O)[C@H]2O[Si](C)(C)C(C)(C)C)c(=O)n(C)c1=O,8

# System: HEL
# Assay: Effective concentration required to inhibit HCMV AD-169 in HEL Cells
# Type: functional, cell-based
# Conditions: Homo sapiens
# How it was run: as §3
row,SMILES,EC50 [µM]
1,Cc1cn([C@@H]2O[C@H](CO[Si](C)(C)C(C)(C)C)[C@@]3(OS(=O)(=O)C=C3NC(=O)C(N)=O)[C@H]2O[Si](C)(C)C(C)(C)C)c(=O)n(C)c1=O,6.5
2,Cc1cn([C@@H]2O[C@H](CO[Si](C)(C)C(C)(C)C)[C@@]3(OS(=O)(=O)C=C3NCCC(=O)O)[C@H]2O[Si](C)(C)C(C)(C)C)c(=O)n(C)c1=O,> 16
